pIC50: −log10 of the molar value. Active and inactive are the calls of the source. The calls are words filed in the database; no cut-off is given here.
Key:
Lolium perenne [1] = assay: Inhibition of photosynthetic efficiency in Lolium perenne (perennial ryegrass) assessed as effect on OJIP transients at 100 uM measured 24 to 48 hr post compound application; format: functional, organism-based
In short: (§1)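 Greenhouse L. perenne sprayed 18 days after emergence (20 mM DMSO stock diluted into 0.05% Tween-20; vehicle-sprayed controls). Leaves dark-adapted 15 min, then excited with 3000 μmol photons m-2 s-1 red light (650 nm) from three LEDs. OJIP transients recorded at room temperature with a Handy PEA. PI(abs) and other parameters are shown on radar plots normalized to control.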

Lolium perenne [2] = assay: Inhibition of photosynthetic efficiency in Lolium perenne (perennial ryegrass) at 200 uM measured 24 to 72 hr post compound application; format: functional; in short: as §1
Physalis ixocarpa [3] = assay: Inhibition of photosynthetic efficiency in Physalis ixocarpa intact leaves assessed as increase in chlorophyll a fluorescence transients at 100 uM measured 48 hr post compound application; format: functional; set-up: scale not given: the % may be the effect or the level left
In short: (§2)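 P. ixocarpa plants sprayed 15 days after emergence (greenhouse, 25-30 °C; 20 mM DMSO stock diluted into 0.05% Tween-20; vehicle-sprayed controls). Leaves dark-adapted 15 min, then excited with 650 nm red LED light at 3000 μmol photons m-2 s-1. Chl a OJIP transients recorded with a Handy PEA at room temperature. PI(abs) is normalized to control; K-, J- and I-bands come from variable fluorescence difference curves; five replicates.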

Spinacia oleracea [4] = assay: Inhibition of photophosphorylation in Spinacia oleracea (spinach) leaves chloroplasts by titrimetry; format: functional; conditions: read-out: I50
In short: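 Intact spinach chloroplasts (20 μg Chl/mL) were osmotically broken in 3 mL of weakly buffered medium: 100 mM sorbitol, 10 mM KCl, 5 mM MgCl2, 0.5 mM KCN, 1 mM tricine-KOH pH 8.0, 50 μM MV and 1 mM ADP. ATP synthesis was taken from the medium alkalization rate in the linear part of illumination, calibrated by HCl back-titration, as μmol ATP (mg Chl)-1 h-1. I50 was obtained from concentration-activity plots; three replicates.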

Spinacia oleracea [5] = assay: Inhibition of basal electron transport from water to MV in Spinacia oleracea (spinach) leaves chloroplasts at 50 to 300 uM using Clark type electrode system based method; format: functional, organism-based
Spinacia oleracea [6] = assay: Effect on photosynthesis efficiency in Spinacia oleracea (spinach) leaves freshly lysed chloroplasts assessed as change in chlorophyll a fluorescence at 150 to 450 uM; format: functional
In short: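 Freshly lysed spinach thylakoids (20 μg Chl) were placed on filter paper with a dot-blot apparatus and dipped in 3 mL basal electron transport medium without MV, containing compound. After 5 min dark adaptation, fluorescence was excited with 3000 μmol m-2 s-1 650 nm LED light (2 s pulse) at room temperature. Wt = (Ft−F0)/(FJ−F0), difference from control used for K-band; five replicates.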

Spinacia oleracea [7] = assay: Increase in Magnesium-transporting ATPase activity in Spinacia oleracea (spinach) leaves chloroplasts thylakoids at 100 uM
In short: (§3)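 Spinach chloroplasts were isolated in 350 mM sorbitol, 5 mM ascorbate, 20 mM MES pH 6.5, centrifuged at 3000g for 60 s, washed, and resuspended in 35 mM HEPES pH 7.6. Light-triggered Mg2+-ATPase activity of thylakoid membranes was measured as released inorganic phosphate. Ammonium chloride served as positive control.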

Physalis ixocarpa [8] = assay: Effect on biomass production in Physalis ixocarpa assessed as plant dry weight at 200 uM measured 14 days post compound application relative to untreated control; format: functional
In short: (§4)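 Greenhouse-grown plants (pots, watered daily, 25 to 30 °C) of similar size, sprayed at 15 (P. ixocarpa) or 18 (L. perenne) days after emergence. Compound taken from a 20 mM DMSO stock into aqueous 0.05% w/v Tween-20; controls were sprayed with water containing the same DMSO and Tween-20. Plants harvested at ground level, oven-dried at 65 °C to constant weight, then weighed.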

Spinacia oleracea [9] = assay: Inhibition of phosphorylating noncyclic electron transport from water to MV in Spinacia oleracea (spinach) leaves chloroplasts at 50 to 300 uM using Clark type electrode system based method; format: functional
In short: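 Clark-electrode measurement of water-to-MV electron flow in the basal medium (sorbitol, KCl, MgCl2, 0.5 mM KCN, 50 μM MV, 15 mM tricine-KOH pH 8.0; 20 μg Chl/mL; 1 min light), with 1 mM ADP and 3 mM KH2PO4 added.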

Physalis ixocarpa [10] = assay: Inhibition of photosynthetic efficiency in Physalis ixocarpa intact leaves assessed as reduction in PI(abs) level at 200 uM measured 48 hr post compound application; format: functional; in short: as §2
Lolium perenne [11] = assay: Effect on photosynthetic efficiency in Lolium perenne (perennial ryegrass) assessed as increase in PI(abs) transients at 100 uM measured 72 hr post compound application; format: functional; in short: as §1
Physalis ixocarpa [12] = assay: Inhibition of photosynthetic efficiency in Physalis ixocarpa intact leaves assessed as reduction in chlorophyll a fluorescence transients at 200 uM measured 48 hr post compound application; format: functional; in short: as §2
Lolium perenne [13] = assay: Effect on photosynthetic efficiency in Lolium perenne (perennial ryegrass) assessed as increase in OJIP transients at 100 uM measured 72 hr post compound application; format: functional; in short: as §1
Physalis ixocarpa [14] = assay: Effect on biomass production in Physalis ixocarpa assessed as plant dry weight at 100 uM measured 14 days post compound application relative to untreated control; format: functional; in short: as §4
Spinacia oleracea [15] = assay: Inhibition of uncoupled electron transport from water to MV in Spinacia oleracea (spinach) leaves chloroplasts at 50 to 300 uM using Clark type electrode system based method; format: functional, organism-based
In short: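 Water-to-MV electron transport measured with a Clark electrode in the basal medium (20 μg Chl/mL, 50 μM MV, 15 mM tricine-KOH pH 8.0, 1 min illumination), with 6 mM NH4Cl added as uncoupler.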

Spinacia oleracea [16] = assay: Increase in Magnesium-transporting ATPase activity in Spinacia oleracea (spinach) leaves chloroplasts thylakoids at 300 uM; in short: as §3
Lolium perenne [17] = assay: Inhibition of photosynthetic efficiency in Lolium perenne (perennial ryegrass) assessed as effect on OJIP transients at 200 uM measured 72 hr post compound application; format: functional, organism-based; in short: as §1
Physalis ixocarpa [18] = assay: Inhibition of photosynthetic efficiency in Physalis ixocarpa intact leaves assessed as increase in chlorophyll a fluorescence transients at 100 uM measured 72 hr post compound application; format: functional, organism-based; in short: as §2
Lolium perenne [19] = assay: Effect on biomass production in Lolium perenne (perennial ryegrass) assessed as plant dry weight at 100 uM measured 14 days post compound application relative to untreated control; format: functional; in short: as §4
Lolium perenne [20] = assay: Effect on biomass production in Lolium perenne (perennial ryegrass) assessed as plant dry weight at 200 uM measured 14 days post compound application relative to untreated control; format: functional; in short: as §4
Spinacia oleracea [21] = assay: Increase in Magnesium-transporting ATPase activity in Spinacia oleracea (spinach) leaves chloroplasts thylakoids at 200 uM; in short: as §3
Physalis ixocarpa [22] = assay: Inhibition of photosynthetic efficiency in Physalis ixocarpa intact leaves assessed as reduction in PI(abs) level at 100 uM measured 48 hr post compound application; format: functional; in short: as §2
Physalis ixocarpa [23] = assay: Inhibition of photosynthetic efficiency in Physalis ixocarpa intact leaves assessed as effect on OJIP transients at 100 uM measured 24 hr post compound application; format: functional, organism-based; in short: as §2

With `C[C@H]1[C@@H](O)CC[C@@H]2[C@]1(C)CC[C@H]1[C@@]2(C)CC[C@@]2(C)[C@@H]3CC(C)(C)CC[C@]3(C)CC[C@]12C` [EPIFRIEDELINOL] the inhibition (Lolium perenne [1]) was “inactive”, the inhibition at 200 µM (Lolium perenne [2]) was 12% and the Activity (Physalis ixocarpa [3]) was 10%. The pIC50 (Spinacia oleracea [4]) was 4.09, the inhibition (Spinacia oleracea [5]) was “inactive” and the Activity (Spinacia oleracea [6]) was “Active”. The Activity (Spinacia oleracea [7]) was 110%, the Activity (Physalis ixocarpa [8]) was 101.3% and the inhibition (Spinacia oleracea [9]) was “inactive”. For the same compound, the inhibition at 200 µM (Physalis ixocarpa [10]) was 15%, the Activity (Lolium perenne [11]) was 10% and the inhibition at 200 µM (Physalis ixocarpa [12]) was 10%. The Activity (Lolium perenne [13]) was 20%, the Activity (Physalis ixocarpa [14]) was 23.2% and the inhibition (Spinacia oleracea [15]) was “inactive”. For the same compound, the Activity (Spinacia oleracea [16]) was 123%, the inhibition (Lolium perenne [17]) was “inactive” and the Activity (Physalis ixocarpa [18]) was “Active”. The Activity (Lolium perenne [19]) was 79.6%, the Activity (Lolium perenne [20]) was 91.2% and the Activity (Spinacia oleracea [21]) was 112%. The inhibition at 100 µM (Physalis ixocarpa [22]) was 40% and the inhibition (Physalis ixocarpa [23]) was “inactive”.
Work on `C[C@H]1C(=O)CC[C@@H]2[C@]1(C)CC[C@H]1[C@@]2(C)CC[C@@]2(C)[C@@H]3CC(C)(C)CC[C@]3(C)CC[C@]12C` [FRIEDELINE] yielded a pIC50 (Spinacia oleracea [4]) of 3.74.
`C[C@H]1C(=O)CC[C@@H]2[C@]1(C)CC[C@H]1[C@@]2(C)CC[C@@]2(C)[C@@H]3C[C@](C)(C(=O)O)CC[C@]3(C)CC[C@]12C` [MAYTENOIC ACID] was tested, and the pIC50 (Spinacia oleracea [4]) was 3.57.
